Test results as given in ChEMBL document CHEMBL5705902, “Role of G Protein-Coupled Receptor Kinases 2 and 3 in μ-Opioid Receptor Desensitization and Internalization” (Mol Pharmacol, 2015).
Active and inactive are the calls of the source. The rule behind the calls is not given here.

What was measured:
[1] = biological target: Mu-type opioid receptor (Rattus norvegicus) (UniProt P33535); assay: Inhibition of MOPr desensitization in wistar rat LC neuron cells assessed as reduction in the DAMGO induced desensitization at 30 uM incubated for 15 mins before in the presence of GF109203X; assay type: functional, cell-based
Target sequence in this assay (P33535 whole entry, the tested form may be a part): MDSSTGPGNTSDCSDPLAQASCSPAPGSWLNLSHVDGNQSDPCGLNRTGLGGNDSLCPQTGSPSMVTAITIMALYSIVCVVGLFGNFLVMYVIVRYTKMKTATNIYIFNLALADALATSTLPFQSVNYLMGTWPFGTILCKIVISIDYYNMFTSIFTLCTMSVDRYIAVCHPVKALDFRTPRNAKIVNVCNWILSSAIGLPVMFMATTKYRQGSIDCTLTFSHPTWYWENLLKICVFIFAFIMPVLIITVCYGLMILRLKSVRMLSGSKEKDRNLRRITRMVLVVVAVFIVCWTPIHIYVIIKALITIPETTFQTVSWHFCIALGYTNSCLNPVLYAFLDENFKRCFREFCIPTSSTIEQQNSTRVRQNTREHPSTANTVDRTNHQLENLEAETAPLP

[2] = biological target: G protein-coupled receptor kinase 5 (Bos taurus) (UniProt P43249); assay: Inhibition of C-terminal truncations tagged bovine GRK5 at 125 uM in the presence of ATP
[3] = biological target: Insulin-like growth factor 1 receptor (Homo sapiens) (UniProt P08069); assay: Inhibition of human IGF1R assessed as remaining activity at 1 uM in presence of 32ATP relative to control
Method in brief: (§1)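 Express panel of 52 purified human kinases run in vitro. Kinase activity was measured directly by a radioactive filter-binding assay with ³²ATP, at ATP levels at or below each kinase's calculated Km for ATP. The compound was tested at 1 μM. Each assay was run in duplicate, and activity is given as the mean percentage (with S.D.) of activity without inhibitor.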

[4] = biological target: Mitogen-activated protein kinase 3 (Homo sapiens) (UniProt P27361); assay: Inhibition of human ERK1 assessed as remaining activity at 1 uM in presence of 32ATP relative to control; method in brief: as §1
[5] = biological target: T1, cAMP-dependent protein kinase (PKA) (Homo sapiens) (UniProt P22694+P17612+P22612); assay: Inhibition of human PKA assessed as remaining activity at 1 uM in presence of 32ATP relative to control; assay type: protein assay; method in brief: as §1
[6] = biological target: Mu-type opioid receptor (Rattus norvegicus) (UniProt P33535); assay: Inhibition of MOPr desensitization (unknown origin) assessed as DAMGO induced loss of functional receptor at 30 uM incubated for 15 mins relative to control
Target sequence in this assay (P33535 whole entry, looked up, the tested form may be a part): as the sequence (P33535 whole entry, the tested form may be a part) above

[7] = biological target: Mu-type opioid receptor (Rattus norvegicus) (UniProt P33535); assay: Inhibition of HA-tagged rat MOPr stably expressing in HEK293 cells assessed as increase in ERK1/2 phosphorylation level at 30 uM preincubated for 30 mins by westernblot analysis; assay type: functional, cell-based
Method in brief: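 HEK 293 cells stably expressing HA-tagged rat MOPr were grown to 90% confluence and serum-starved 24 h. Inhibitor was added for 30 min, then DAMGO 10 μM for 5 min. pERK1/2 was measured by Western blot with ECL detection. Densitometry was done in duplicate, normalized to total ERK1/2 and expressed as % of maximal DAMGO response; n = 4.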
Target sequence in this assay (P33535 whole entry, the tested form may be a part): as above

[8] = biological target: Ribosomal protein S6 kinase alpha-5 (Homo sapiens) (UniProt O75582); assay: Inhibition of human MSK1 at 1 uM in presence of 32ATP relative to control; method in brief: as §1
Sequence of Ribosomal protein S6 kinase alpha-5 (Homo sapiens) (O75582 whole entry, looked up): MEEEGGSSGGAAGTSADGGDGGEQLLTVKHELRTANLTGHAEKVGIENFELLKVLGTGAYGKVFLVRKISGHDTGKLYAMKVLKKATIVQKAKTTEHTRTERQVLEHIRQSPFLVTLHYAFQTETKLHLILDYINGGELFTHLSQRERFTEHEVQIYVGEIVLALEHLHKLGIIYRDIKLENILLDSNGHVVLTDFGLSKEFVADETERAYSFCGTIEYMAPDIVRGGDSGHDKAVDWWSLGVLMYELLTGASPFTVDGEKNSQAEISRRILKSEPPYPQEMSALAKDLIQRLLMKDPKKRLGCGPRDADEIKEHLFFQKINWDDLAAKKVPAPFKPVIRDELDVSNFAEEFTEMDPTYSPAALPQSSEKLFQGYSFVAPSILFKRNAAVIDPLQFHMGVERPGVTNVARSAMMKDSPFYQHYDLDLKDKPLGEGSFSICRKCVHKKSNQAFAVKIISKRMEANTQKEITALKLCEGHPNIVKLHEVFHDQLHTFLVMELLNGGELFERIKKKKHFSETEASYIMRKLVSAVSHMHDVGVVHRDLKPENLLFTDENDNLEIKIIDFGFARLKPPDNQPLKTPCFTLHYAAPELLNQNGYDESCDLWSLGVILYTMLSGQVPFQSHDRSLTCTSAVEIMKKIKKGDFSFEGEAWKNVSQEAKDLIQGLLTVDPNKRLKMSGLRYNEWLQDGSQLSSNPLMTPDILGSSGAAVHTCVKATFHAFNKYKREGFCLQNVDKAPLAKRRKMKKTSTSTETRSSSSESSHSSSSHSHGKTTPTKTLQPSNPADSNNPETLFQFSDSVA

[9] = biological target: Tyrosine-protein kinase Lck (Homo sapiens) (UniProt P06239); assay: Inhibition of human Lck assessed as remaining activity at 1 uM in presence of 32ATP relative to control; method in brief: as §1
[10] = biological target: Mitogen-activated protein kinase 8 (Homo sapiens) (UniProt P45983); assay: Inhibition of human JNK1 assessed as remaining activity at 1 uM in presence of 32ATP relative to control; method in brief: as §1
Sequence of Mitogen-activated protein kinase 8 (Homo sapiens) (P45983 whole entry): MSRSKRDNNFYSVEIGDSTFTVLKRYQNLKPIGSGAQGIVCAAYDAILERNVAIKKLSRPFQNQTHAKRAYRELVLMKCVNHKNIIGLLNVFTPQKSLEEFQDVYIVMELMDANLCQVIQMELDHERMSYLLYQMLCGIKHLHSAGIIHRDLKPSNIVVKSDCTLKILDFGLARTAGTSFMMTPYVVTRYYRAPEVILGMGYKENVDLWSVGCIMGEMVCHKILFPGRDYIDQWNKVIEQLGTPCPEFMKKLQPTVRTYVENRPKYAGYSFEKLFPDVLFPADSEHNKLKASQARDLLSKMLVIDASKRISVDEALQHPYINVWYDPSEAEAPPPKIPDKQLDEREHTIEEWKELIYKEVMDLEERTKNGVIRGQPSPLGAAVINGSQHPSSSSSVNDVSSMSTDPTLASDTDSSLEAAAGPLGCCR

[11] = biological target: Ephrin type-A receptor 2 (Homo sapiens) (UniProt P29317); assay: Inhibition of human EPHA2 assessed as remaining activity at 1 uM in presence of 32ATP relative to control; method in brief: as §1
[12] = biological target: Mu-type opioid receptor (Rattus norvegicus) (UniProt P33535); assay: Inhibition of MOPr desensitization (unknown origin) assessed as reduction in the DAMGO induced desensitization at 3 to 30 uM incubated for 15 mins; details: dose 3-30 µM
Target sequence in this assay (P33535 whole entry, looked up, the tested form may be a part): as the sequence (P33535 whole entry, the tested form may be a part) above

[13] = biological target: Mu-type opioid receptor (Rattus norvegicus) (UniProt P33535); assay: Inhibition of HA-tagged rat MOPr in HEK293 cells assessed as DAMGO induced MOPr phosphorylation at Ser375 level at 30 uM preincubated for 30 mins by western blot analysis; assay type: functional, cell-based
Method in brief: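 Serum-starved HEK 293 cells stably expressing HA-rat MOPr were pretreated with inhibitor for 30 min, then DAMGO 10 μM for 5 min. Receptor was enriched on WGA-agarose overnight at 4°C and blotted for pSer375. Densitometry was done in duplicate and normalized to total HA-MOPr; n = 3.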
Target sequence in this assay (P33535 whole entry, the tested form may be a part): as above

[14] = biological target: Protein kinase C (PKC) (Homo sapiens) (UniProt O94806+P41743+P17252+P05129+Q05655+P05771+Q05513+Q02156+P24723+Q15139+Q04759); assay: Inhibition of PKC (unknown origin) at 1 uM in presence of 32ATP relative to control; assay type: protein assay
Method in brief: (§2)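 Express screen of 52 purified human kinases run as a radioactive filter-binding assay with 32ATP, at 1 μM inhibitor. ATP was at or below each kinase's calculated Km. Activity is given as percent of the activity without inhibitor. Run in duplicate; mean with S.D.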

[15] = biological target: Serine/threonine-protein kinase PLK1 (Homo sapiens) (UniProt P53350); assay: Inhibition of human PLK1 assessed as remaining activity at 1 uM in presence of 32ATP relative to control; method in brief: as §1
[16] = biological target: 3-phosphoinositide-dependent protein kinase 1 (Homo sapiens) (UniProt O15530); assay: Inhibition of human PDK1 assessed as remaining activity at 1 uM in presence of 32ATP relative to control
[17] = biological target: Tyrosine-protein kinase BTK (Homo sapiens) (UniProt Q06187); assay: Inhibition of human BTK assessed as remaining activity at 1 uM in presence of 32ATP relative to control; method in brief: as §2
[18] = biological target: Myosin light chain kinase, smooth muscle (Homo sapiens) (UniProt Q15746); assay: Inhibition of human SmMLCK assessed as remaining activity at 1 uM in presence of 32ATP relative to control; method in brief: as §1
Sequence of Myosin light chain kinase, smooth muscle (Homo sapiens) (Q15746 whole entry): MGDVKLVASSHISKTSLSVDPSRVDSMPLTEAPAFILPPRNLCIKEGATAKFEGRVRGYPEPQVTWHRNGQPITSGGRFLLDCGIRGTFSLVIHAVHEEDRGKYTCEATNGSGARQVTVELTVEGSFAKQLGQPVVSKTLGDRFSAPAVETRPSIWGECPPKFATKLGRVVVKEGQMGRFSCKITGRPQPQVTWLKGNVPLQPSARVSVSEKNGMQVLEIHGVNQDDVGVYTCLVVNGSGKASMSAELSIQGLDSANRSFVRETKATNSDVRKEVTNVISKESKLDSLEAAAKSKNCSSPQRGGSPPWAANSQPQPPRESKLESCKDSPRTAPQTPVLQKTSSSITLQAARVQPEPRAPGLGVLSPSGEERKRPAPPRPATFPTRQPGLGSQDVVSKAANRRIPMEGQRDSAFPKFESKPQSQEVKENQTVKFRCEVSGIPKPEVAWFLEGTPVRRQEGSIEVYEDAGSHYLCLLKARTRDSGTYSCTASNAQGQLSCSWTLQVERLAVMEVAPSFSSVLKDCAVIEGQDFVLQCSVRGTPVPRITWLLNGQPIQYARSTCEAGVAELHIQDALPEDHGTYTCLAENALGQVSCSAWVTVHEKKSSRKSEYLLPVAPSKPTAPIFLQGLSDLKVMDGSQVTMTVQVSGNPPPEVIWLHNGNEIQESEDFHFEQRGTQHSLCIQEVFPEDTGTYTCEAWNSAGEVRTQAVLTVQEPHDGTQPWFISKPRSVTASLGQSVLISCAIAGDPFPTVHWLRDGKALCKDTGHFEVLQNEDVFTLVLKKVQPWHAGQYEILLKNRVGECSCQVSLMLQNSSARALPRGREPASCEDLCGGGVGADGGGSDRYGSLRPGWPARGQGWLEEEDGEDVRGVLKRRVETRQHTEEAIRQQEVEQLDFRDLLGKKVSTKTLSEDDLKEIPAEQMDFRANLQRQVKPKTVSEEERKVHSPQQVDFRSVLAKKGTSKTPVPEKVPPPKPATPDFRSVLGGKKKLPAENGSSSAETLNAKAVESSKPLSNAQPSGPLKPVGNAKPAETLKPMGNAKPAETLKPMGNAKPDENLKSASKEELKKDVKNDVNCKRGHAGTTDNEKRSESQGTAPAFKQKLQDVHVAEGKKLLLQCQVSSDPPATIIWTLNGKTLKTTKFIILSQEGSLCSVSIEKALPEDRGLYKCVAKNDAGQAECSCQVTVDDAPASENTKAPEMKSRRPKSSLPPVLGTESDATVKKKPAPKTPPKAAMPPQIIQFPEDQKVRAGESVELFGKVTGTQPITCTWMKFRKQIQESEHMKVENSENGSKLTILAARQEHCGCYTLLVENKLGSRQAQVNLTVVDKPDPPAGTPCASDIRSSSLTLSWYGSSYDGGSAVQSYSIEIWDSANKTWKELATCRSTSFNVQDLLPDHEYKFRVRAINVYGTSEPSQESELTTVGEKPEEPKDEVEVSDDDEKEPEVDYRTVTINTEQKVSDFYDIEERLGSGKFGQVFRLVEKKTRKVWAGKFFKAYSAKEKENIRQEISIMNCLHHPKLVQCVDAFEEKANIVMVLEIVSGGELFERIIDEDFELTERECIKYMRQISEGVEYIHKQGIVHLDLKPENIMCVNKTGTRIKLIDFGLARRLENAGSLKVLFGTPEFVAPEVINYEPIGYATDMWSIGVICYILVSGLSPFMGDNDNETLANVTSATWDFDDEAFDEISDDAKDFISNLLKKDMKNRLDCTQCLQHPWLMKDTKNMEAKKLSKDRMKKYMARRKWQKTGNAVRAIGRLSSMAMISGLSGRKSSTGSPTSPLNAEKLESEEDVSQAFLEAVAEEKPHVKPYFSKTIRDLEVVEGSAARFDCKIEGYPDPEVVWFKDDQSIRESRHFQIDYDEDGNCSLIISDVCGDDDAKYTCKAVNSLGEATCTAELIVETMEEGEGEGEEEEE

[19] = biological target: T1, cAMP-dependent protein kinase (PKA) (Homo sapiens); assay: Inhibition of PKA (unknown origin) at 1 uM in presence of 32ATP relative to control; assay type: protein assay; method in brief: as §2
[20] = biological target: Aurora kinase B (Homo sapiens) (UniProt Q96GD4); assay: Inhibition of human Aurora B assessed as remaining activity at 1 uM in presence of 32ATP relative to control; method in brief: as §2
[21] = biological target: Tyrosine-protein kinase SYK (Homo sapiens) (UniProt P43405); assay: Inhibition of human SYK assessed as remaining activity at 1 uM in presence of 32ATP relative to control; method in brief: as §1
[22] = biological target: Receptor-interacting serine/threonine-protein kinase 2 (Homo sapiens) (UniProt O43353); assay: Inhibition of human RIPK2 assessed as remaining activity at 1 uM in presence of 32ATP relative to control; method in brief: as §1
[23] = biological target: Dual specificity protein kinase TTK (Homo sapiens) (UniProt P33981); assay: Inhibition of human TTK assessed as remaining activity at 1 uM in presence of 32ATP relative to control; method in brief: as §1
Sequence of Dual specificity protein kinase TTK (Homo sapiens) (P33981 whole entry): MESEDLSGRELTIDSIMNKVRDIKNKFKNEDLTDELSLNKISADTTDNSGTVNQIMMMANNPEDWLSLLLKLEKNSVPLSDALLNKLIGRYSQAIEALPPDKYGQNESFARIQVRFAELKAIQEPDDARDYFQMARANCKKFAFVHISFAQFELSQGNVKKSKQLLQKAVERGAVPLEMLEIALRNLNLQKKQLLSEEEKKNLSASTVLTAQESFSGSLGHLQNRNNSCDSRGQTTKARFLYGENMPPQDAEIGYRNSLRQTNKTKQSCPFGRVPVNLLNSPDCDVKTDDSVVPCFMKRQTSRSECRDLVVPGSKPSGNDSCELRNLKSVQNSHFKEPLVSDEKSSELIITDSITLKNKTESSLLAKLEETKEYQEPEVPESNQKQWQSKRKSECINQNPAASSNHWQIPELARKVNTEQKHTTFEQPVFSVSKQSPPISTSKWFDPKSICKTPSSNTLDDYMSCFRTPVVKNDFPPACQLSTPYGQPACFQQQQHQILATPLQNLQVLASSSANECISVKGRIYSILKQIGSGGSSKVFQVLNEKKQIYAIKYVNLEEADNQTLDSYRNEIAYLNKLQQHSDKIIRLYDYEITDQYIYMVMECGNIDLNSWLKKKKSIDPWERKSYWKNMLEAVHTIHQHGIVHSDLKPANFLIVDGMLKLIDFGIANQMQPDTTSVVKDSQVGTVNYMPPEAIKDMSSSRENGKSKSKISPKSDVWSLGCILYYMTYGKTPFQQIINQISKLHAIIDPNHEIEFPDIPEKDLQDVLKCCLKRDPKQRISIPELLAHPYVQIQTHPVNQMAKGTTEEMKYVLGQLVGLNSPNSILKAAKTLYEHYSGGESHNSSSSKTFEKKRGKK

[24] = biological target: Mu-type opioid receptor (Rattus norvegicus) (UniProt P33535); assay: Inhibition of HA-tagged rat MOPr in HEK293 cells assessed as reduction in DAMGO induced MOPr internalization level at 30 uM preincubated for 30 mins by confocal microscopy analysis; assay type: functional, cell-based
Method in brief: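 HA-MOPr HEK 293 cells were prelabeled with anti-HA at 4°C for 1 h, then given inhibitor (30 μM) 30 min at 37°C and DAMGO 10 μM. Cells were stained with a fluorescein secondary and Hoechst and imaged by confocal microscopy (63× oil); repeated 3 times.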
Target sequence in this assay (P33535 whole entry, the tested form may be a part): as the sequence (P33535 whole entry, the tested form may be a part) above

[25] = biological target: Tyrosine-protein kinase JAK2 (Homo sapiens) (UniProt O60674); assay: Inhibition of human JAK2 assessed as remaining activity at 1 uM in presence of 32ATP relative to control; method in brief: as §1

Cn1c(CNc2cccc(C(=O)NCc3ccccc3C(F)(F)F)c2)nnc1-c1ccncc1
inhibition [1]: inactive | inhibition [2]: inactive | Activity [3]: 103% | Activity [4]: 83% | Activity [5]: 95% | inhibition [6]: 59% | inhibition [7]: Active | inhibition [8]: > 50% | Activity [9]: 94% | Activity [10]: 93% | Activity [11]: 85% | inhibition [12]: Active | inhibition [13]: Active | inhibition [14]: < 20% | Activity [15]: 106% | Activity [16]: 93% | Activity [17]: 72% | Activity [18]: 89% | inhibition [19]: < 20% | Activity [20]: 92% | Activity [21]: 103% | Activity [22]: 93% | Activity [23]: 89% | inhibition [24]: Active | Activity [25]: 94%
